Measurements as given in ChEMBL document CHEMBL4334542, “Antimalarial N 1,N 3-Dialkyldioxonaphthoimidazoliums: Synthesis, Biological Activity, and Structure-activity Relationships” (ACS Med Chem Lett, 2020).
Activity calls are given as the source filed them. No cut-off for these calls is given here.

How the values were obtained:
[1] = test system: Plasmodium falciparum; assay: Antimalarial activity against asexual stage of Plasmodium falciparum 3D7 infected in erythrocytes assessed as reduction in parasite growth incubated for 48 hrs under hypoxic condition by Hoechst 33342 staining based flow cytometry; type: functional, organism-based; conditions: 3D7, 48 h
Outline: (§1)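 Asexual Dd2 and 3D7 parasites in erythrocytes; DNA content of infected cells measured by Hoechst 33342 staining and FACS. IC50 is the concentration giving 50% of the net fluorescence of untreated control cultures; mean ± SD of n = 3 separate determinations.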

[2] = test system: Plasmodium falciparum; assay: Antimalarial activity against asexual stage of Plasmodium falciparum Dd2 infected in erythrocytes assessed as reduction in parasite growth incubated for 48 hrs under hypoxic condition by Hoechst 33342 staining based flow cytometry; type: functional, organism-based; conditions: Dd2, 48 h; outline: as §1
[3] = test system: CHO-K1; assay: Cytotoxicity against CHOK1 cells assessed as reduction in cell viability incubated for 48 hrs by CellTiter 96 aqueous one solution assay; type: cell-based; conditions: Cricetulus griseus, CHO-K1, 48 h
Outline: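 Cell growth measured by a tetrazolium dye assay. IC50 is the concentration reducing growth by 50% relative to untreated cultures; mean ± SD of n = 3 separate determinations.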

[4] = test system: Plasmodium falciparum; assay: Antimalarial activity against Plasmodium falciparum NF54 early gametocytes transfected with luciferase gene incubated for 48 hrs by luciferase reporter gene assay; type: functional, organism-based; conditions: NF54, 48 h
Outline: (§2)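 Gametocytes of NF54-Pfs16-GFP-Luc, early (>95% stage II/III) or late (>90% stage IV/V); luciferase read-out. IC50 is the concentration giving 50% reduction of luminescence; mean ± SEM of n = 3 independent biological replicates.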

[5] = test system: Plasmodium falciparum; assay: Antimalarial activity against asexual stage of Plasmodium falciparum NF54 assessed as reduction in parasite growth incubated for 96 hrs by SYBR Green I dye-based fluorescence assay; type: functional, organism-based; conditions: NF54, 96 h
Outline: (§3)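 Asexual NF54, K1 and W2 parasites; proliferation read as SYBR Green I fluorescence. IC50 is the concentration giving 50% of the net SYBR Green I fluorescence of untreated control cultures; mean ± SEM of n = 3 independent biological replicates.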

[6] = test system: Plasmodium falciparum; assay: Antimalarial activity against Plasmodium falciparum NF54 late gametocytes transfected with luciferase gene incubated for 48 hrs by luciferase reporter gene assay; type: functional, organism-based; conditions: NF54, 48 h; outline: as §2
[7] = test system: Plasmodium falciparum; assay: Antimalarial activity against asexual stage of Plasmodium falciparum K1 assessed as reduction in parasite growth incubated for 96 hrs by SYBR Green I dye-based fluorescence assay; type: functional, organism-based; conditions: K1, 96 h; outline: as §3
[8] = test system: Plasmodium falciparum; assay: Antimalarial activity against asexual stage of Plasmodium falciparum W2 assessed as reduction in parasite growth incubated for 96 hrs by SYBR Green I dye-based fluorescence assay; type: functional, organism-based; conditions: W2, 96 h
[9] = Redox cycling activity of the compound […] measured after 45 mins by phenol red reagent based horseradish peroxidase coupled assay
Outline: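 Redox cycling EC50 determined by the phenol red horseradish peroxidase assay.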

[10] = test system: Plasmodium falciparum; assay: Antimalarial activity against asexual stage of Plasmodium falciparum NF54 assessed as reduction in parasite growth at 1 uM incubated for 96 hrs by SYBR Green I dye-based fluorescence assay relative to control; type: functional; design: scale not given: the % may be the effect or the level left
[11] = test system: Plasmodium falciparum; assay: Antimalarial activity against Plasmodium falciparum NF54 incubated for 48 hrs by [3H]-hypoxanthine incorporation assay; type: functional, organism-based
[12] = test system: Plasmodium falciparum; assay: Antimalarial activity against Plasmodium falciparum K1 incubated for 48 hrs by [3H]-hypoxanthine incorporation assay; type: functional, organism-based
[13] = test system: Plasmodium falciparum; assay: Antimalarial activity against Plasmodium falciparum TM90C2B incubated for 48 hrs by [3H]-hypoxanthine incorporation assay; type: functional, organism-based

Structure (SMILES)	IC50 [1] [nM]	IC50 [2] [nM]	IC50 [3] [nM]	IC50 [4] [nM]	IC50 [5] [nM]	IC50 [6] [nM]	IC50 [7] [nM]	IC50 [8] [nM]	also measured
Cc1n(C)c2c([n+]1C)C(=O)c1ccccc1C2=O	22.6	26.5	5700	–	–	–	–	–	–
CCCCCCCCCCCC[n+]1c2c(n(CC(C)C)c1C)C(=O)c1ccccc1C2=O	–	–	–	361	4.3	174	11.2	5.5	–
CCCC[n+]1c2c(n(CC(C)C)c1C)C(=O)c1ccccc1C2=O	–	–	–	181	7.2	275	9.85	5.1	–
CCCCn1c2c([n+](CCCC)c1C)C(=O)c1ccccc1C2=O	50.5	43.6	30400	–	–	–	–	–	–
CC[n+]1c2c(n(CC(C)C)c1C)C(=O)c1ccccc1C2=O	–	–	–	33	1.63	1020	3.1	1.62	–
CCC[n+]1c2c(n(C)c1C)C(=O)c1ccccc1C2=O	4.8	14.3	3900	–	–	–	–	–	–
Cc1nc2c(n1C)C(=O)c1ccccc1C2=O	–	–	–	–	–	–	–	–	Activity [9]: inactive; Activity [10]: <=50%
CCCCCC[n+]1c2c(n(CC(C)C)c1C)C(=O)c1ccccc1C2=O	–	–	–	143	6.2	551	10	5.28	–
O=C1C=CC(=O)C=C1 [BENZOQUINONE]	–	–	–	–	–	–	–	–	Activity [10]: 20 - 40%
CCCCCCCCCC[n+]1c2c(n(CC(C)C)c1C)C(=O)c1ccccc1C2=O	–	–	–	370	4.96	237	13.3	6.1	–
CCCn1c2c([n+](CC)c1C)C(=O)c1ccccc1C2=O	3.7	8.4	8200	390	3.45	709	6.5	4.94	Activity [9]: Active; IC50 [11]: 1.2 nM; IC50 [12]: 2.2 nM; IC50 [13]: 2.2 nM
CCCC[n+]1c2c(n(C)c1C)C(=O)c1ccccc1C2=O	4.3	14.1	13100	–	–	–	–	–	–
CCCCn1c2c([n+](C3CC3)c1C)C(=O)c1ccccc1C2=O	182	20.8	10100	–	–	–	–	–	–
CCn1c2c([n+](CC)c1C)C(=O)c1ccccc1C2=O	6	19.1	14700	–	–	–	–	–	–
Cc1n(C(C)C)c2c([n+]1C1CC1)C(=O)c1ccccc1C2=O	15.8	25	14600	–	–	–	–	–	–
Cc1n(C2CC2)c2c([n+]1C1CC1)C(=O)c1ccccc1C2=O	41.5	38.6	42500	–	–	–	–	–	–
CCn1c2c([n+](C3CC3)c1C)C(=O)c1ccccc1C2=O	66.1	35	6600	–	–	–	–	–	–
Cc1n(C)c2c([n+]1C1CC1)C(=O)c1ccccc1C2=O	25.7	30.4	3100	–	–	–	–	–	–
CCCn1c2c([n+](C(C)C)c1C)C(=O)c1ccccc1C2=O	4	8	26800	162	2.28	567	3.1	2.2	Activity [9]: Active; IC50 [11]: 1 nM; IC50 [12]: 2.1 nM; IC50 [13]: 1.8 nM
CC[n+]1c2c(n(C)c1C)C(=O)c1ccccc1C2=O	8.4	19.9	3600	–	–	–	–	–	–
Cc1n(CC(C)C)c2c([n+]1C1CC1)C(=O)c1ccccc1C2=O	–	–	–	139	3.94	832	5.85	2.55	–
Cc1nc2c(n1C(C)C)C(=O)c1ccccc1C2=O	–	–	–	–	–	–	–	–	Activity [9]: inactive; Activity [10]: <=50%
